Results as given in the M2OR odorant receptor database.

Columns and labels:
Conditions in all cases: stereoisomer not certain
[1] = target: T1, OR10A3 (Homo sapiens) (UniProt P58181)
T1 sequence (whole entry): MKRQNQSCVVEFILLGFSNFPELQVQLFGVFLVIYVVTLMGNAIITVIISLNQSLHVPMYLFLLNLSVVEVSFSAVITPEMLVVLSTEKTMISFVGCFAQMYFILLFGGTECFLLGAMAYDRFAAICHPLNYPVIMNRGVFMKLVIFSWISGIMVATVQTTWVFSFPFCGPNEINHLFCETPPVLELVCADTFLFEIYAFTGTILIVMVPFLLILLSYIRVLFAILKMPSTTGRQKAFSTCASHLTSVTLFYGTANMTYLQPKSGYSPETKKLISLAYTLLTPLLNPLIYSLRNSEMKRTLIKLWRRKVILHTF
Outline: (§1)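 Transient luciferase assays in mammalian cell lines were common, though methods varied by source. The values come from published papers and their supplementary material, with extra details from the original authors when needed. Responsive refers to a measured signal the original authors judged statistically different from baseline, and non-responsive (inactive) to the remainder.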

[2] = target: T2, OR10A4 (Homo sapiens) (UniProt Q9H209)
T2 sequence (whole entry): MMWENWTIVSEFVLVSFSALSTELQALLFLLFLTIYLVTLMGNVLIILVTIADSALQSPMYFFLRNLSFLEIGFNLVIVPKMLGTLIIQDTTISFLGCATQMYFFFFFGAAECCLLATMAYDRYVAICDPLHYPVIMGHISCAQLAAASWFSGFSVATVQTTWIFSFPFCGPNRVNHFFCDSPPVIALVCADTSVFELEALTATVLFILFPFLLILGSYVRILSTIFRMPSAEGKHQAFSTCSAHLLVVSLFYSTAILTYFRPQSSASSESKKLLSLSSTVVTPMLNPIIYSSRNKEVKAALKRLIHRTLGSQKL
Outline: as §1

[3] = target: T3, OR10A5 (Homo sapiens) (UniProt Q9H207)
T3 sequence (whole entry): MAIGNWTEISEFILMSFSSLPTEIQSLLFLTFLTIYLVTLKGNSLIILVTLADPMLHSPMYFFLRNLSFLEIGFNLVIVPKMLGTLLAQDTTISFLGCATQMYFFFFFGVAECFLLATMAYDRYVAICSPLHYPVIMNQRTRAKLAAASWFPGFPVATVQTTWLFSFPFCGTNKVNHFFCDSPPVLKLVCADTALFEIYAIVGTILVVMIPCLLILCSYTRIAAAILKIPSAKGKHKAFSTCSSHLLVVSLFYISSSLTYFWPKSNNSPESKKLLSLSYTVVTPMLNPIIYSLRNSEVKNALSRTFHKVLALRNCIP
Outline: as §1

[4] = target: T4, OR10A6 (Homo sapiens) (UniProt Q8NH74)
T4 sequence (whole entry): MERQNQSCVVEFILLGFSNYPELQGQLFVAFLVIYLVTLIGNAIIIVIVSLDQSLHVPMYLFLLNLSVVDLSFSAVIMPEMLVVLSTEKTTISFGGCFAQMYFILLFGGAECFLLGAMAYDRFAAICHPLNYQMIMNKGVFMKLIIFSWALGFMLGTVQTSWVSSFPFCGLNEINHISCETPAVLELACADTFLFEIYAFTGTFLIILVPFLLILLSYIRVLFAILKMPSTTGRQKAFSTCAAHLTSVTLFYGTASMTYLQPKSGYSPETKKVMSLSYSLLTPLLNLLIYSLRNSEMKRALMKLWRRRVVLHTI
Outline: as §1

[5] = target: T5, OR10A7 (Homo sapiens) (UniProt Q8NGE5)
T5 sequence (whole entry): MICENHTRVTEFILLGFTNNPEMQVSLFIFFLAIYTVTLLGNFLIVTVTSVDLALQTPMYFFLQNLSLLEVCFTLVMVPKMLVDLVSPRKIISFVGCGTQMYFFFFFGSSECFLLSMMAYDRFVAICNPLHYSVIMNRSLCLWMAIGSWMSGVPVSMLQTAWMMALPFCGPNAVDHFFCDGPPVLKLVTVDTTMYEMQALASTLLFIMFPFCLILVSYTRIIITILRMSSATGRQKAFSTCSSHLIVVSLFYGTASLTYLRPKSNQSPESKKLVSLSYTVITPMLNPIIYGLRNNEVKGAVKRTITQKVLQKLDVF
Outline: as §1

[6] = target: T6, OR10AD1 (Homo sapiens) (UniProt Q8NGE0)
T6 sequence (whole entry): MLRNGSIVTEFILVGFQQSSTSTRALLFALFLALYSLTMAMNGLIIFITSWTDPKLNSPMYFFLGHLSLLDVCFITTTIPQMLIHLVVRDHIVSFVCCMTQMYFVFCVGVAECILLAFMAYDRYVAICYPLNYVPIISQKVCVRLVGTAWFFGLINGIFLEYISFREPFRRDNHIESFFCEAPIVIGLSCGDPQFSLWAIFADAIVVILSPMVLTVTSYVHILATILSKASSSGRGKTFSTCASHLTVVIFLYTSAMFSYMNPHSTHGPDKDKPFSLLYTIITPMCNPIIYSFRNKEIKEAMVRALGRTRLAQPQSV
Outline: as §1

[7] = target: T7, OR10AG1 (Homo sapiens) (UniProt Q8NH19)
T7 sequence (whole entry): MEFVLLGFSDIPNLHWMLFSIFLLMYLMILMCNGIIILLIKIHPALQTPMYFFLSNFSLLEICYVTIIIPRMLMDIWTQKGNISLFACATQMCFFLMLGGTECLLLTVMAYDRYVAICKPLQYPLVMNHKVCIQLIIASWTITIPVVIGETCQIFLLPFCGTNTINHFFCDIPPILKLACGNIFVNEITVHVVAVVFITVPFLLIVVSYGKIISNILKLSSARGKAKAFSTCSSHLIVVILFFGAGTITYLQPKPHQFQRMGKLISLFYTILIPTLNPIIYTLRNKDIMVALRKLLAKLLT
Outline: as §1

[8] = target: T8, OR10C1 (Homo sapiens) (UniProt Q96KK4)
T8 sequence (whole entry): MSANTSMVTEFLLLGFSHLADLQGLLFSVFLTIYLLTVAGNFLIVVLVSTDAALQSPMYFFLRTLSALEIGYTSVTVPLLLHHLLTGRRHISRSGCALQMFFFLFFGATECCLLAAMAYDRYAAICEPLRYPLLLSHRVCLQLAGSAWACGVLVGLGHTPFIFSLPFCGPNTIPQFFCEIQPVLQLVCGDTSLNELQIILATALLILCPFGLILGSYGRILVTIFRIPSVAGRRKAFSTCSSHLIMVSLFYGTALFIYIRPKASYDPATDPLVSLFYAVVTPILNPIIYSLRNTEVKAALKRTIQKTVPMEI
Outline: as §1

[9] = target: T9, OR10D3 (Homo sapiens) (UniProt Q8NH80)
T9 sequence (whole entry): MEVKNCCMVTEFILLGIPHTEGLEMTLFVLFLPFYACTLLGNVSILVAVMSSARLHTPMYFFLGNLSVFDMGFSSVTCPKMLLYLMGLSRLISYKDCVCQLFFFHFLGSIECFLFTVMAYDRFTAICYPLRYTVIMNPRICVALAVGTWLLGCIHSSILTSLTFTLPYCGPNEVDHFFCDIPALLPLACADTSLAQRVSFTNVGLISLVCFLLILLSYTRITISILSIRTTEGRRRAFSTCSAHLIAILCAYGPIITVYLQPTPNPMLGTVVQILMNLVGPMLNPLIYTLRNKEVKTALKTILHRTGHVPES
Outline: as §1

Measured: odorant receptor agonist call;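 note: active if original authors judged signal statistically different from baseline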

CC(CO)CS (centres undefined)
inactive: all assays above
